From ChEMBL document CHEMBL4118110, “The identification of inhibitory compounds of Rickettsia prowazekii methionine aminopeptidase for antibacterial applications” (Bioorg Med Chem Lett, 2018) come the findings set out here.

Molecules are shown by their SMILES.

The assay can be described thus: Inhibition of Rickettsia prowazekii N-terminal His6-tagged methionine aminopeptidase 1 expressed in Escherichia coli DLB3 Rosetta cells at 10 uM using Met-AMC as substrate preincubated for 1 hr followed by 30 mins incubation after substrate addition measured after 90 mins in presence of MnCl2 by fluorescence assay relative to control. The method in brief: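 Recombinant R. prowazekii MetAP with Mn(II) as the metal cofactor. Met-AMC substrate; release of free AMC is followed by fluorescence (excitation 360 nm, emission 460 nm). Activity is the slope of fluorescence versus time, compared with an uninhibited control.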
For `CCc1ccc(C(=O)CSc2nnc(CC)[nH]2)cc1`, the inhibition lay within 9 to 47%.

In the case of `O=C(O)C1CCCN1C(=O)c1ccco1` (stereo not drawn), the inhibition fell in the range of 7 to 9%.

`Nc1ccccc1-c1nc(-c2ccc(F)cc2)no1`: the inhibition is 1 to 44%.

As to `COc1ccc(-c2nnc3c(N)cccn23)cc1`, the inhibition was 13 to 23%.

Consider `COc1cc(C=O)ccc1OCc1ccc(C(=O)O)o1`, for which the inhibition is 36 to 53%.

Take `O=C(NCCCCl)C(=O)NCCCCl`: the inhibition lay in the range of 8 to 43%.

`NNC(=O)C(=O)Nc1ccccc1C(=O)O`: the inhibition fell in the range of 11 to 63%.

`Oc1ccc2nc(-c3ccccn3)oc2c1`: the inhibition fell in the range of 1 to 43%.

In the case of `Cc1ccc(OCCCCSc2nnc(N)[nH]2)cc1`, the inhibition was in the range of 45 to 65%.

For `COc1ccc(C=O)cc1OCc1ccc(C(=O)O)o1`, the inhibition was in the range of 36 to 65%.

For `O=C(O)c1cnc2ccccc2c1O`, the inhibition fell in the range of 13 to 55%.

`Cc1ccc(OCCCSc2n[nH]c(N)n2)cc1`: the inhibition lay in the range of 42 to 51%.

In the case of `CC(C)CC(N)c1nnc2ccccn12` (stereo not drawn), the inhibition was in the range of 22 to 61%.

With `O=C(O)c1nn(-c2ccccc2)c2c1CCC2`, the inhibition fell in the range of 45 to 51%.

`O=C(O)c1ccc(Cn2cnc3ccccc32)o1`: the inhibition fell in the range of 9 to 23%.

For the compound `Nc1n[nH]c(SCC(=O)c2cccc([N+](=O)[O-])c2)n1`, the inhibition fell in the range of 8 to 49%.

For `O=C(O)c1cnccn1`, the inhibition fell in the range of 42 to 45%.

For `CCc1n[nH]c(SCC(=O)c2cccc([N+](=O)[O-])c2)n1`, the inhibition was in the range of 16 to 44%.

Take `CCc1n[nH]c(SCC(=O)NCCc2ccccc2)n1`: the inhibition lay in the range of 1 to 15%.

Consider `COc1ccccc1NC(=O)CSc1nnc(C)[nH]1`, for which the inhibition was 1 to 15%.

For the compound `NCc1nc(-c2ccc(F)cc2)no1`, the inhibition was in the range of 62 to 70%.

As to `O=C(NCc1ccco1)c1ccc2nc(O)c(O)nc2c1`, the inhibition was in the range of 35 to 39%.

Regarding `Cc1ccc2nc(-c3ccccn3)cc(C(=O)O)c2c1`, the inhibition worked out at 28%.

As for `CCc1nnc(SCC(=O)c2ccc([N+](=O)[O-])cc2)[nH]1`, the inhibition fell in the range of 75 to 81%.

On to `Cc1ccc(C(=O)NN)cc1`, for which the inhibition was 1 to 34%.

Regarding `NNC(=O)COc1cccc(Br)c1`, the inhibition was in the range of 1 to 45%.

Consider `CCc1n[nH]c(SCC(=O)c2ccc(C)c(C)c2)n1`, for which the inhibition was in the range of 5 to 38%.

With `COc1ccc(Cl)cc1-c1nnc(S)[nH]1`, the inhibition lay in the range of 20 to 65%.

With `O=C(O)c1ccc(CSc2ccccc2)o1`, the inhibition lay in the range of 5 to 34%.

Regarding `Cc1cc(C)c(C(=O)O)c(O)n1`, the inhibition is 44 to 52%.

Regarding `Nc1n[nH]c(SCc2ccccc2Cl)n1`, the inhibition is 24 to 34%.

As to `O=C(O)c1ccc(S(=O)(=O)c2ccc(Cl)cc2)o1`, the inhibition lay in the range of 41 to 68%.

Turning to `CCc1nnc(SCC(=O)c2ccc(C)cc2)[nH]1`, the inhibition lay in the range of 11 to 14%.

Regarding `O=C(O)c1cc(-c2ccccn2)nc2ccccc12`, the inhibition was 37 to 55%.

Consider `Nc1nnc(SCC(=O)OCCOc2ccccc2)[nH]1`, for which the inhibition is 47 to 56%.

Turning to `O=C(O)c1cccnc1-c1ncccc1C(=O)O`, the inhibition fell in the range of 13 to 49%.

`NC(=O)c1nc(-c2ccccc2)oc1Cl`: the inhibition was in the range of 4 to 59%.

Turning to `Cc1ccc(C2NC(C(=O)O)CS2)cc1` (stereo not drawn), the inhibition lay in the range of 1 to 74%.

Consider `NC(=O)CSc1n[nH]c(-c2ccco2)n1`, for which the inhibition fell in the range of 1 to 50%.

Consider `O=C(O)c1ccc(CSc2nnc[nH]2)o1`, for which the inhibition is 16 to 21%.

As to `O=C(O)c1c(-c2ccccc2)c(-c2ccccc2)n[nH]c1=O`, the inhibition is 33 to 71%.

On to `CCCCOC(=O)CSc1nnc(N)[nH]1`, for which the inhibition is 39 to 62%.

For `O=C(O)c1csc(Cc2ccccc2)n1`, the inhibition fell in the range of 1 to 67%.

Consider `CCOC(=O)c1cccc(CSc2nnc(N)[nH]2)c1`, for which the inhibition lay in the range of 47 to 59%.

As to `O=C(O)c1ccc(C2=NCc3ccccc3N2)o1`, the inhibition was 7 to 63%.

Take `Cc1ccc(-c2cc(C(=O)O)nn2C)cc1`: the inhibition fell in the range of 42 to 45%.

`CCOC(=O)CSc1nnc(-c2ccncc2)[nH]1`: the inhibition lay in the range of 1 to 59%.

In the case of `Cc1cc(C)n2c(C(N)CC(C)C)nnc2n1` (stereo not drawn), the inhibition was in the range of 6 to 23%.

On to `Nc1cccc2c(-c3cccnc3)n[nH]c12`, for which the inhibition lay in the range of 16 to 21%.

Turning to `c1ccc(-c2cc[nH]n2)nc1`, the inhibition was in the range of 2 to 52%.

Regarding `COc1cccc(C(=O)Nc2ccsc2C(=O)O)c1`, the inhibition was 1 to 32%.

Turning to `Cc1ccc2nc(-c3ccccn3)c(C(=O)O)cc2c1`, the inhibition lay in the range of 1 to 13%.

For `CN(C)Cc1c(C(=O)O)nc2ccccn12`, the inhibition is 11 to 20%.

For `Nc1nnc(SCC(=O)c2ccc(O)cc2O)[nH]1`, the inhibition fell in the range of 2 to 19%.

Regarding `Nc1nnc(SCCN2CCCCC2)[nH]1`, the inhibition lay in the range of 1 to 34%.

As to `Cc1n[nH]c(SCc2ccc([N+](=O)[O-])cc2)n1`, the inhibition fell in the range of 1 to 38%.

Consider `Nc1n[nH]c(SCC(=O)c2cc3ccccc3o2)n1`, for which the inhibition lay within 21 to 28%.

`O=C(O)c1ccc(-c2ccccc2Cl)s1`: the inhibition is 1 to 48%.

Take `O=C(O)c1n[nH]c2ccccc12`: the inhibition lay within 35 to 36%.

As to `O=C(O)c1ccc(CSc2ccc(Cl)cc2)o1`, the inhibition was 20 to 28%.

Take `Nc1nnc(SCc2ccc([N+](=O)[O-])cc2)[nH]1`: the inhibition was in the range of 42 to 45%.

With `Cc1ccc(-c2nnc(C(C)N)o2)cc1` (stereo not drawn), the inhibition fell in the range of 21 to 49%.

As for `CCOC(=O)CSc1nnc(N)[nH]1`, the inhibition was in the range of 18 to 34%.

Take `CSc1cc(C(=O)O)nc(-c2ccccn2)c1`: the inhibition fell in the range of 36 to 68%.

As for `O=C(O)c1ccc(-c2cc(Cl)ccc2Cl)o1`, the inhibition was 1 to 57%.

On to `Nc1nnc(SCCCOc2ccc(Cl)cc2)[nH]1`, for which the inhibition lay in the range of 22 to 32%.

Consider `Cc1c(C(=O)O)sc2nc(CN(C)C)[nH]c(=O)c12`, for which the inhibition lay in the range of 20 to 25%.

As for `CC(C)CNC(=O)c1ccc2[nH]c(=O)c(=O)[nH]c2c1`, the inhibition was in the range of 35 to 44%.

Regarding `C#CCSc1nc2sc(C(=O)O)c(C)c2c(=O)[nH]1`, the inhibition lay in the range of 9 to 58%.

`O=C(O)c1ccc(COc2ccc(F)cc2)o1`: the inhibition was in the range of 10 to 16%.

In the case of `Cc1nnc(SCC(=O)c2ccc(C)c(C)c2)[nH]1`, the inhibition lay within 10 to 24%.

On to `O=C(O)c1ccc(-c2ccc(Cl)c(Cl)c2)o1`, for which the inhibition was in the range of 46 to 51%.

Regarding `Nc1ccc(C(=O)c2ccccc2)cc1N`, the inhibition lay within 10 to 39%.

As for `Cc1ccc(C(=O)CSc2nnc(N)[nH]2)cc1`, the inhibition was in the range of 17 to 52%.

In the case of `CCOC(=O)C(C)Sc1nnc(N)[nH]1` (stereo not drawn), the inhibition lay in the range of 36 to 55%.

Take `Cc1ccc(OCc2ccc(C(=O)O)o2)cc1`: the inhibition was in the range of 1 to 22%.

Turning to `CCCCCn1cnc2sc(C(=O)O)c(C)c2c1=O`, the inhibition was in the range of 34 to 57%.

Regarding `Cc1cc(OC(C)C(=O)NN)cc(C)c1Cl` (stereo not drawn), the inhibition was in the range of 31 to 69%.

As for `O=C(O)c1nc(C2CC2)n2ccccc12`, the inhibition fell in the range of 40 to 68%.

On to `CC(Sc1nnc(N)[nH]1)C(=O)OC1CCCCC1` (stereo not drawn), for which the inhibition was in the range of 46 to 54%.

Regarding `O=C(O)c1ccc(CS(=O)(=O)c2ccccc2)o1`, the inhibition lay within 16 to 27%.

Regarding `c1ccc2[nH]c(C3CCCN3)nc2c1` (stereo not drawn), the inhibition was 6 to 23%.

Consider `c1ccc(CSc2n[nH]c(-c3ccco3)n2)cc1`, for which the inhibition fell in the range of 13 to 16%.

With `Cc1ccc(Sc2ccc(C(=O)O)o2)cc1`, the inhibition is 27 to 62%.

As for `Cc1c(C(=O)O)sc2ncn(C3CCCCC3)c(=O)c12`, the inhibition lay in the range of 17 to 26%.

For the compound `Nc1n[nH]c(SCC(=O)c2ccc([N+](=O)[O-])cc2)n1`, the inhibition lay within 19 to 53%.

Consider `CC(C)(Oc1ccc(Cl)cc1)C(=O)NN`, for which the inhibition is 42 to 46%.

For the compound `COc1ccc(O)c(C2=NNC(c3ccc(F)cc3)C2)c1` (stereo not drawn), the inhibition was 26 to 48%.

For `O=C(O)c1cc(Br)c(Br)s1`, the inhibition lay in the range of 30 to 64%.

Turning to `CC(N)c1nnc(-c2ccccc2)o1` (stereo not drawn), the inhibition is 1 to 32%.

As to `Cc1ccccc1NC(=O)CSc1nnc[nH]1`, the inhibition lay in the range of 26 to 64%.

Take `CC(Sc1nnc(N)[nH]1)C(=O)OCc1ccccc1` (stereo not drawn): the inhibition fell in the range of 37 to 54%.

On to `Nc1n[nH]c(SCc2cccc(Br)c2)n1`, for which the inhibition was in the range of 55 to 64%.

As for `O=C(O)c1nn(-c2ccccc2)c(=O)c2ccccc12`, the inhibition lay within 21 to 44%.

Take `O=C(NCc1ccccn1)c1ccc2[nH]c(=O)c(=O)[nH]c2c1`: the inhibition was in the range of 36 to 40%.

As to `O=C(O)c1cnc2c(ccc3ccccc32)c1O`, the inhibition was 22 to 43%.

As for `Nc1nnc(SCCc2ccccc2)[nH]1`, the inhibition fell in the range of 14 to 42%.

In the case of `O=C(O)C1=NN(c2ccccc2)C(=O)CC1`, the inhibition lay in the range of 14 to 39%.

For `O=C(O)c1ccc(-c2cc(Cl)ccc2Cl)s1`, the inhibition was 1 to 80%.

Consider `CN(C)Cc1cc(C(=O)O)no1`, for which the inhibition lay within 2 to 60%.

As for `CC(C)c1ccc(CSc2nnc(N)[nH]2)cc1`, the inhibition was in the range of 48 to 90%.

Take `CCc1ccc(NC(=O)CSc2nnc[nH]2)cc1`: the inhibition fell in the range of 18 to 60%.

For `COc1ccccc1C1CC(c2cc(F)ccc2O)=NN1` (stereo not drawn), the inhibition was 1 to 57%.

For the compound `c1ccc(-c2nc3ccccc3[nH]2)nc1`, the inhibition lay in the range of 1 to 35%.

As for `COc1cccc(-c2nnc(CN)o2)c1`, the inhibition is 1 to 33%.

`Nc1n[nH]c(SCc2c(Cl)cccc2Cl)n1`: the inhibition lay within 5 to 17%.

With `Cc1ccc(C(=O)CSc2nnc(-c3ccco3)[nH]2)cc1`, the inhibition was in the range of 24 to 26%.

Turning to `O=C(O)c1ccc(COc2ccccc2F)o1`, the inhibition was 5 to 46%.

In the case of `O=C(O)c1cnc(-c2cccc(Cl)c2)o1`, the inhibition was 1 to 37%.

In the case of `c1ccn2c(C3CCCNC3)nnc2c1` (stereo not drawn), the inhibition was in the range of 2 to 47%.

In the case of `CC(C)c1ccc2nc(-c3ccccn3)cc(C(=O)O)c2c1`, the inhibition is 18 to 56%.

On to `CC(C)(C)c1ccc(OCCSc2nnc(N)[nH]2)cc1`, for which the inhibition fell in the range of 25 to 28%.

Consider `Cc1ccc(SCc2ccc(C(=O)O)o2)cc1`, for which the inhibition is 4 to 9%.

For `CCc1n[nH]c(SCC(=O)c2cc(C)ccc2C)n1`, the inhibition lay within 11 to 43%.

As for `O=C(O)c1ccc(S(=O)(=O)c2ccccc2)s1`, the inhibition was in the range of 29 to 65%.

Consider `Cc1ccc(-c2ccc(C(=O)O)s2)cc1`, for which the inhibition fell in the range of 4 to 18%.

Turning to `Cc1ccc(-n2nnc(C(=O)O)c2C)cc1C`, the inhibition was found to be 41%.

On to `Cc1c(C(=O)O)sc2ncn(C)c(=O)c12`, for which the inhibition is 9 to 47%.

Broadly, the inhibition is the drop in the measured response relative to a control, in per cent.
